Tested on: HEK-293T
Assay: Multiplex assay against HEK293T;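 for Population Tubulin-Different-Phenotype (%): share of the cells with healthy nuclei that show this phenotype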
Assay type: toxicity, cell-based
Conditions: human
Method in brief: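 Per cents of healthy-nucleus cells form the tubulin, mitochondrial-mass and membrane-permeability phenotype values. Live cells were stained at seeding with Hoechst33342, BioTracker Green Microtubule Cytoskeleton Dye, MitoTracker Red and Annexin V Alexa Fluor 680. After compound addition they were imaged on a CQ1 microscope at 37°C and 5% CO2, and CellPathfinder machine-learning gating split them into Hoechst high-intensity objects or normal cells, normal cells into healthy, pyknosed or fragmented nuclei, and pyknosed cells into mitotic or apoptotic.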

[1] = 12 h, 1 µM, compound concentration 1 uM, replicate 1
[2] = 12 h, 1 µM, compound concentration 1 uM, replicate 2
[3] = 12 h, 10 µM, compound concentration 10 uM, replicate 1
[4] = 12 h, 10 µM, compound concentration 10 uM, replicate 2
[5] = 24 h, 1 µM, compound concentration 1 uM, replicate 1
[6] = 24 h, 1 µM, compound concentration 1 uM, replicate 2
[7] = 24 h, 10 µM, compound concentration 10 uM, replicate 1
[8] = 24 h, 10 µM, compound concentration 10 uM, replicate 2
[9] = 48 h, 1 µM, compound concentration 1 uM, replicate 1
[10] = 48 h, 1 µM, compound concentration 1 uM, replicate 2
[11] = 48 h, 10 µM, compound concentration 10 uM, replicate 1
[12] = 48 h, 10 µM, compound concentration 10 uM, replicate 2

Cc1ccc(C(=O)Nc2cccc(C(F)(F)F)c2)cc1Nc1nc(-c2cccnc2)nc2c1cnn2C
Population Apoptotic (%) [1]: 63% | Population Fragmented Nuclei (%) [1]: 15% | Population Healthy Nuclei (%) [1]: 33% | Population Hoechst High Intensity Objects (%) [1]: 19% | Population Membrane Permeable-Phenotype (%) [1]: 1% | Population Mitochondria Different-Phenotype (%) [1]: 94% | Population Mitotic Cells (%) [1]: 36% | Population Normal (%) [1]: 80% | Population Pyknosed Nuclei (%) [1]: 50% | Population Tubulin-Different-Phenotype (%) [1]: 94% | Total Cell Count [1]: 318 | Population Apoptotic (%) [2]: 27% | Population Fragmented Nuclei (%) [2]: 7% | Population Healthy Nuclei (%) [2]: 25% | Population Hoechst High Intensity Objects (%) [2]: 9% | Population Membrane Permeable-Phenotype (%) [2]: 7% | Population Mitochondria Different-Phenotype (%) [2]: 52% | Population Mitotic Cells (%) [2]: 72% | Population Normal (%) [2]: 90% | Population Pyknosed Nuclei (%) [2]: 66% | Population Tubulin-Different-Phenotype (%) [2]: 89% | Total Cell Count [2]: 162 | Population Apoptotic (%) [3]: 86% | Population Fragmented Nuclei (%) [3]: 16% | Population Healthy Nuclei (%) [3]: 7% | Population Hoechst High Intensity Objects (%) [3]: 19% | Population Membrane Permeable-Phenotype (%) [3]: 8% | Population Mitochondria Different-Phenotype (%) [3]: 91% | Population Mitotic Cells (%) [3]: 13% | Population Normal (%) [3]: 80% | Population Pyknosed Nuclei (%) [3]: 75% | Population Tubulin-Different-Phenotype (%) [3]: 91% | Total Cell Count [3]: 200 | Population Apoptotic (%) [4]: 78% | Population Fragmented Nuclei (%) [4]: 5% | Population Healthy Nuclei (%) [4]: 13% | Population Hoechst High Intensity Objects (%) [4]: 5% | Population Membrane Permeable-Phenotype (%) [4]: 4% | Population Mitochondria Different-Phenotype (%) [4]: 96% | Population Mitotic Cells (%) [4]: 21% | Population Normal (%) [4]: 94% | Population Pyknosed Nuclei (%) [4]: 81% | Population Tubulin-Different-Phenotype (%) [4]: 92% | Total Cell Count [4]: 190 | Population Apoptotic (%) [5]: 64% | Population Fragmented Nuclei (%) [5]: 14% | Population Healthy Nuclei (%) [5]: 38% | Population Hoechst High Intensity Objects (%) [5]: 16% | Population Membrane Permeable-Phenotype (%) [5]: 2% | Population Mitochondria Different-Phenotype (%) [5]: 92% | Population Mitotic Cells (%) [5]: 35% | Population Normal (%) [5]: 83% | Population Pyknosed Nuclei (%) [5]: 46% | Population Tubulin-Different-Phenotype (%) [5]: 90% | Total Cell Count [5]: 330 | Population Apoptotic (%) [6]: 51% | Population Fragmented Nuclei (%) [6]: 7% | Population Healthy Nuclei (%) [6]: 43% | Population Hoechst High Intensity Objects (%) [6]: 6% | Population Membrane Permeable-Phenotype (%) [6]: 11% | Population Mitochondria Different-Phenotype (%) [6]: 64% | Population Mitotic Cells (%) [6]: 48% | Population Normal (%) [6]: 93% | Population Pyknosed Nuclei (%) [6]: 48% | Population Tubulin-Different-Phenotype (%) [6]: 97% | Total Cell Count [6]: 172 | Population Apoptotic (%) [7]: 89% | Population Fragmented Nuclei (%) [7]: 16% | Population Healthy Nuclei (%) [7]: 10% | Population Hoechst High Intensity Objects (%) [7]: 22% | Population Membrane Permeable-Phenotype (%) [7]: 0% | Population Mitochondria Different-Phenotype (%) [7]: 100% | Population Mitotic Cells (%) [7]: 10% | Population Normal (%) [7]: 77% | Population Pyknosed Nuclei (%) [7]: 72% | Population Tubulin-Different-Phenotype (%) [7]: 100% | Total Cell Count [7]: 225 | Population Apoptotic (%) [8]: 85% | Population Fragmented Nuclei (%) [8]: 5% | Population Healthy Nuclei (%) [8]: 24% | Population Hoechst High Intensity Objects (%) [8]: 4% | Population Membrane Permeable-Phenotype (%) [8]: 4% | Population Mitochondria Different-Phenotype (%) [8]: 95% | Population Mitotic Cells (%) [8]: 14% | Population Normal (%) [8]: 95% | Population Pyknosed Nuclei (%) [8]: 70% | Population Tubulin-Different-Phenotype (%) [8]: 95% | Total Cell Count [8]: 205 | Population Apoptotic (%) [9]: 52% | Population Fragmented Nuclei (%) [9]: 21% | Population Healthy Nuclei (%) [9]: 45% | Population Hoechst High Intensity Objects (%) [9]: 15% | Population Membrane Permeable-Phenotype (%) [9]: 4% | Population Mitochondria Different-Phenotype (%) [9]: 74% | Population Mitotic Cells (%) [9]: 47% | Population Normal (%) [9]: 84% | Population Pyknosed Nuclei (%) [9]: 33% | Population Tubulin-Different-Phenotype (%) [9]: 88% | Total Cell Count [9]: 371 | Population Apoptotic (%) [10]: 47% | Population Fragmented Nuclei (%) [10]: 6% | Population Healthy Nuclei (%) [10]: 63% | Population Hoechst High Intensity Objects (%) [10]: 9% | Population Membrane Permeable-Phenotype (%) [10]: 8% | Population Mitochondria Different-Phenotype (%) [10]: 43% | Population Mitotic Cells (%) [10]: 52% | Population Normal (%) [10]: 90% | Population Pyknosed Nuclei (%) [10]: 30% | Population Tubulin-Different-Phenotype (%) [10]: 96% | Total Cell Count [10]: 230 | Population Apoptotic (%) [11]: 86% | Population Fragmented Nuclei (%) [11]: 23% | Population Healthy Nuclei (%) [11]: 15% | Population Hoechst High Intensity Objects (%) [11]: 20% | Population Membrane Permeable-Phenotype (%) [11]: 6% | Population Mitochondria Different-Phenotype (%) [11]: 100% | Population Mitotic Cells (%) [11]: 13% | Population Normal (%) [11]: 79% | Population Pyknosed Nuclei (%) [11]: 60% | Population Tubulin-Different-Phenotype (%) [11]: 96% | Total Cell Count [11]: 258 | Population Apoptotic (%) [12]: 89% | Population Fragmented Nuclei (%) [12]: 8% | Population Healthy Nuclei (%) [12]: 29% | Population Hoechst High Intensity Objects (%) [12]: 7% | Population Membrane Permeable-Phenotype (%) [12]: 1% | Population Mitochondria Different-Phenotype (%) [12]: 93% | Population Mitotic Cells (%) [12]: 10% | Population Normal (%) [12]: 92% | Population Pyknosed Nuclei (%) [12]: 61% | Population Tubulin-Different-Phenotype (%) [12]: 93% | Total Cell Count [12]: 209
